Assay outcomes: PubChem BioAssay, several laboratories
STAT1 inh = STAT1 signaling inhibition | NIH 3T3 STAT1-luciferase reporter, IFN-gamma, luminescence | inhibition, % at 5.5 µM | actives 0.35% (n = 200,000) | AID 920;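 active means inhibition above a set limit, the mean inhibition across all tested compounds plus 3 SD, cut at about 34% in these data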
NF-kB expr up = compounds increasing NF-kB expression in human neuronal cells. NF-kB reporter expression; stronger effect = higher value. fold change at 12.5 µM. actives 1.6% (n = 190,000). AID 1239; in the data active means fold change above about 3.3
STAT3 blocker = reduces IL-6 driven STAT3 reporter signal | AID 862 | U3A cells, IL-6 STAT3-luciferase reporter, luminescence; host cell line lacks STAT1 | inhibition, % at 5.5 µM | actives 0.89% (n = 190,000);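 active means inhibition above the mean inhibition across all screened compounds plus 3 SD, cut at about 44% in these data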
STAT1 activator = activators of IFN-gamma induced STAT1 signaling; NIH 3T3 STAT1-luciferase reporter, luminescence; 100% = IFN-gamma alone, no compound; activation (% of control), % at 5.5 µM; actives 2.6% (n = 200,000);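 active means activation above the screen-wide mean activation plus 3 SD, cut at about 130% in these data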
STAT3 activator = increases IL-6 driven STAT3 reporter signal | actives 0.91% (n = 190,000) | U3A cells, IL-6 STAT3-luciferase reporter, luminescence; 100% = signal with IL-6 EC80 alone | activation (% of control), % at 5.6 µM | AID 871;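 active means activation above the screen-wide mean of compound activation plus 3 SD, cut at about 130% in these data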
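Material: STAT3-luciferase reporter U3A cells; Probe or stimulus: IL-6 (33 ng/mL); Incubation: compound pre-incubation 1 h before IL-6, then 6 h stimulation at 37 °C; Technique: luminescence from STAT3-driven luciferase reporter; Evaluation: % activation versus median of IL-6-stimulated wells; Controls: IL-6-only high control.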
APP 5'UTR act = APP 5'UTR luciferase reporter activation; SH-SY5Y APP 5'UTR luciferase reporter, luminescence; zero percent = DMSO vehicle wells; activation, % at 2 µM; actives 1% (n = 190,000);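 active means activation above a set limit, based on mean plus 3 SD of controls, cut at about 140% in these data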
Hits are given with their value; . = inactive; / = no result given. In the library only some 4.9% were active in any assay of this set; here they are far more common.

SMILES	STAT1 inh	NF-kB expr up	STAT3 blocker	STAT1 activator	STAT3 activator	APP 5'UTR act
COC(=O)c1sc2nc(-c3ccco3)ccc2c1N	.	.	.	141	.	162
Nc1nnc(-c2ccc(Cl)cc2Cl)s1	.	.	.	146.8	.	.
CCOc1cc(C2NN=C(c3ccc(C)cc3)S2)ccc1O (configuration not stated)	.	4.8	.	136	.	.
Fc1ccccc1Cn1nnc(-c2ccc3c(c2)OCO3)n1	.	5.7	.	136	.	166
CC(C)CC1c2[nH]c3ccccc3c2CCN1C(=O)C1CCOCC1 (configuration not stated)	.	.	.	.	.	.
Cc1ccccc1-n1c(SC/C(O)=C(\C#N)c2nc3ccccc3[nH]2)nnc1-c1ccncc1	.	.	.	.	133	.
CCN=C1NN=C(c2c[nH]c3ccccc23)CS1	.	/	.	.	.	162
N#Cc1cccc(-n2nnnc2-c2ccc3c(c2)OCO3)c1	.	3.5	.	.	.	.
Cc1nc(NC(=O)c2oc3ccccc3c2C)sc1C(=O)N(C)C	.	.	.	139	.	.
O=C(Cc1ccc(Cl)cc1)c1c[nH]c(C(=O)NCCCn2ccnc2)c1	.	.	.	.	.	.
COc1ccc(-n2c(-c3ccc(Br)cc3)nc(=S)c3c2CCCC3)cc1	.	.	.	.	.	.
Cc1cccc(C(=O)NCC(=O)OCC(=O)c2cc(C)n(CC3CCCO3)c2C)c1 (configuration not stated)	.	.	.	.	.	.
Cc1cc(NC(=O)CSc2nccn2C)no1	.	.	.	.	.	.
Cc1noc(/C=C/c2cccs2)c1S(=O)(=O)N1CCC(C(=O)NCCCN2CCC(C)CC2)CC1	.	.	.	.	.	.
COCCNC(=O)c1noc2c1CCc1cc(OC)ccc1-2	.	.	.	.	.	.
CCSCCc1nnc(NC(=O)Nc2cccc(C(F)(F)F)c2)s1	.	.	.	.	.	.
CN1CCN(C(=S)Nc2ccc(S(N)(=O)=O)cc2)CC1	.	.	.	.	.	.
CCCOc1ccc(-c2cnc(N)s2)cc1	.	.	.	133	.	.
O=C(NCc1ccco1)c1ccc2c(c1)C(=O)c1ccccc1-2	.	.	.	133	.	.
O=C(Nc1nnc(Cc2ccccc2)s1)c1cccs1	.	.	.	.	.	.
Cc1ccc2nc(COc3ccc(Cl)cc3)cc(=O)n2c1	.	.	.	136	.	.
CC(C)NC(=O)CCc1nnc(Cc2cccc(C(F)(F)F)c2)o1	.	.	.	139.9	.	.
CC(NC(=O)c1cc(COc2c(F)cccc2F)on1)c1cnn(-c2ccccc2)c1 (configuration not stated)	.	.	.	.	.	.
CC(C)N(CCNCc1nnc(-c2ccccc2)o1)C(C)C	.	.	.	.	.	.
CCn1c(C)nc2cc(C(=O)NNC(=O)CCC3CCCC3)ccc21	.	.	.	.	.	.
SMILES	STAT1 inh	NF-kB expr up	STAT3 blocker	STAT1 activator	STAT3 activator	APP 5'UTR act
O=C(Oc1ccc2cc(Br)ccc2c1)N1CCCCCC1	.	.	.	131	.	.
Cc1ccc(-n2c(-c3ccc(Br)cc3)c[n+]3c2CCc2ccc4cccnc4c2-3)cc1	39	.	75	.	.	.
CC(=O)Nc1ccc(S(=O)(=O)Nc2nccc(/C=C/c3ccc(Cl)cc3)n2)cc1	.	.	.	.	.	.
O=C(Oc1ccc(-c2cn3c(n2)SCC3)cc1)c1ccccc1	.	.	.	.	.	.
O=C(NCC1CCCO1)c1sc2ccccc2c1Cl (configuration not stated)	.	.	.	132.4	.	.
Cn1c(=NC(=O)COc2ccccc2)sc2ccccc21	.	3.6	.	148	.	.
CC(C)(C)NC(=O)C(c1ccccn1)N(C(=O)C1CSC(=O)C1)c1ccc(F)cc1 (configuration not stated)	.	.	.	.	.	.
C/C(=N\Nc1ccc([N+](=O)[O-])cc1)c1ccco1	.	.	.	156	.	.
O=C(NN1C(=O)C2C(c3ccccc3)C=CC(c3ccccc3)C2C1=O)c1cccc(Br)c1 (configuration not stated)	.	.	.	.	.	.
COC(=O)c1sc2nc3c(cc2c1N)COC(C)(C)C3	.	4.2	.	142	.	.
COc1cc(/C=C/C(=O)O)cc2c1OCCO2	.	.	.	.	.	.
CC(=O)c1cccc(NC(=O)C2C3C=CC(C3)C2C(=O)O)c1 (configuration not stated)	.	.	.	.	.	.
O=C(CCSc1ccc(Cl)cc1)N1CCCCCC1	.	.	.	131.7	.	.
COc1ccc(F)cc1C(=O)C1CCCN(C(=O)C2=C(C)OCCO2)C1 (configuration not stated)	.	.	.	.	.	.
NC(=O)NNC1=Nc2cccc3cccc1c23	.	.	.	.	.	.
O=C(N/N=C/c1ccc(C(F)(F)F)cc1)c1ccc(O)cc1	.	.	.	.	.	.
Cc1ccccc1OCCSCc1nc2ccccc2[nH]1	.	.	.	.	.	.
Cc1ccc(N/N=C(\C#N)C(=N)N2CCOCC2)cc1	.	.	.	137.0	.	.
COc1cc(SC)ccc1C(=O)Nc1ccccc1C#N	.	.	.	.	133	.
COc1ccc(OC)c(S(=O)(=O)n2nnc3cc(Cl)ccc32)c1	.	.	.	.	.	.
CNS(=O)(=O)c1ccc2nc(NC(=O)/C=C/c3ccco3)sc2c1	.	.	.	130.6	.	.
CCOc1cc(S(=O)(=O)NCC2OCCc3ccccc32)c(OCC)cc1-n1cnnn1 (configuration not stated)	.	.	.	.	.	.
COC(=O)c1c(NC(=O)CN2C(=O)C(=O)N(CC(C)C)C2=O)sc2c1CCCCC2	.	.	.	.	.	.
COc1ccc(-c2nc(N)n(C(=O)c3cccs3)n2)cc1	.	.	.	.	.	.
O=C(NNC(=S)NC(=O)C12CC3CC(CC(C3)C1)C2)c1ccncc1	.	.	.	.	.	.
SMILES	STAT1 inh	NF-kB expr up	STAT3 blocker	STAT1 activator	STAT3 activator	APP 5'UTR act
Cc1cccc(/C(N)=N/OC(=O)c2cccnc2)c1	.	.	.	133	.	149
C=CCNC(=O)c1ccc(-c2nc(-c3ccccc3)cs2)cc1	.	.	.	146	.	.
C=CCn1c(SCC(=O)N2CCc3ccccc3C2)nc2sc(C)cc2c1=O	.	.	.	.	.	.
CCC(=O)NC(=S)Nc1ccc(NC(=S)NC(=O)c2ccc(C)cc2)cc1	.	.	.	.	.	.
COC(=O)CC1COc2ccccc2N1C(=O)c1ccc(C(C)(C)C)cc1 (configuration not stated)	.	.	.	.	.	.
O=C(NC1CCCC1)C1CCCN1C(=O)Nc1ccccc1 (configuration not stated)	.	.	.	.	.	.
CCOC(=O)c1cc(C(=O)Nc2cccc(C)c2)nn1C	.	6.8	.	135	.	.
CC/C(=N/NC(=O)c1ccc(Br)o1)c1ccc(Cl)cc1	.	.	.	130.8	.	.
